Laboratory results taken from PubChem BioAssay.
Active and inactive are the calls of the source.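 Rule for the calls: active = current rise at least 3 SD above the untreated control mean in each of two repeat wells; inactive = the rest.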

molecular target: Potassium voltage-gated channel subfamily KQT member 1 (Homo sapiens) (UniProt P51787); test: KCNQ1 activators by electrophysiology – IonWorks patch clamp, KCNQ1-CHO cells, orthogonal assay for KCNQ1 potentiator project, confirmation (AID 493184); conditions: automated patch clamp current, at 10 µM
How it was run: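 Assay system – CHO cells carrying KCNQ1 · Medium – pH 7.4 external bath · Probe or stimulus – depolarizing pulse to +40 mV from -90 mV · Compound dosing – one dose, 10 µM final · Measured by – automated perforated-patch electrophysiology · Measure – % potentiation of steady-state current relative to pre-compound · Repeats – two replicates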

Potassium voltage-gated channel subfamily KQT member 1 (Homo sapiens), sequence (P51787 whole entry, looked up): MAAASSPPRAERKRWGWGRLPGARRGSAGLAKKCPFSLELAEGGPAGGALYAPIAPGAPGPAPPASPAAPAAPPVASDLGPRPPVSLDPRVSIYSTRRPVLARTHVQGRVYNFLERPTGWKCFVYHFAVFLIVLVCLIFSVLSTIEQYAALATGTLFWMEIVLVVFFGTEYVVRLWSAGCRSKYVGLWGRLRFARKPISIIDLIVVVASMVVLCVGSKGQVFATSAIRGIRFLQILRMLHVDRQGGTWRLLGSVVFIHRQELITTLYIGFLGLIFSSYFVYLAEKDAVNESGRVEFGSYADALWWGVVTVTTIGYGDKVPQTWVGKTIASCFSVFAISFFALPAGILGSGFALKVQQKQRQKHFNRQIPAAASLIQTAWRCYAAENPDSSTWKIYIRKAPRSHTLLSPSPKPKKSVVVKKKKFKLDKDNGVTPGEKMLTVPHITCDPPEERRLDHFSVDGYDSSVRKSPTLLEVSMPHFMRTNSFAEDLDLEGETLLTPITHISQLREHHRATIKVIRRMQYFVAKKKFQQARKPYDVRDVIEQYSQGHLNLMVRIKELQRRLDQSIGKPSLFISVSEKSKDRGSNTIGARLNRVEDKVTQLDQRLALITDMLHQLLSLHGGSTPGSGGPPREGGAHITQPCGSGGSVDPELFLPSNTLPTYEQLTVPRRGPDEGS

outcome, inactive:
CC(C)(C)C(=O)NC(=S)NNC(=O)c1ccc(-c2ccccc2)cc1
CCCOc1ccc(C(=O)NNC(=S)NC(=O)c2ccccc2)cc1
OCCN1CCN(Cc2cc(Br)cc(Br)c2O)CC1
O=c1c2cc(Br)ccc2nc(-c2cccc(C(F)(F)F)c2)n1O
COc1cc(OC)cc(C(=O)NC(=S)NNC(=O)[C@H]2C[C@@H]2c2ccccc2)c1
Cc1cccc(C(=O)NNC(=S)NC(=O)c2cccs2)c1
CC[C@@H](C(=O)[C@@H](C)[C@@H](O)[C@H](C)CCc1ccc(C)c(O)c1C(=O)O)[C@H]1O[C@](CC)([C@H]2CC[C@](O)(CC)[C@H](C)O2)C[C@@H]1C
Cc1occc1C(=O)NNC(=S)NC(=O)COc1ccc(Cl)cc1Cl
COc1cc(OC)cc(C(=O)N[C@H](C(=O)OCC(=O)NC(C)c2ccccc2)C(C)C)c1 (stereo partly specified)
CCOc1ccccc1OCC(=O)Nc1cc(S(=O)(=O)N2CCCCC2)ccc1N1CCN(CC)CC1
CCOC(=O)C1=NN(C(=O)c2ccc(C)cc2)C(O)(c2ccc(Cl)cc2)C1 (stereo unspecified)
CCCOc1ccc(C(=O)NNC(=S)NC(=O)c2cccs2)cc1
Cc1ccc(NS(=O)(=O)c2ccc(C(=O)N3CC(C)CC(C)C3)cc2)cc1 (stereo unspecified)
COC(=O)C1=NN(C(=O)c2cccc(Br)c2)C(O)(c2ccc(Cl)cc2)C1 (stereo unspecified)
CC(C)(C)c1cc(CCC(=O)NNC(=S)NC(=O)c2ccccc2)cc(C(C)(C)C)c1O
COc1ccccc1C(=O)NNC(=S)NC(=O)c1sc2ccccc2c1Cl
